Experimental data from ChEMBL document CHEMBL3580660, “Synthesis and Biological Evaluation of Novel Olean-28,13β-lactams as Potential Antiprostate Cancer Agents” (J Med Chem, 2015).
pIC50: −log10 of the molar value. Active and inactive are the calls of the source. No cut-off for these calls is given here.

Experiments:
DU-145 [1] = experiment: Antiproliferative activity against human DU145 cells at 2 uM after 72 hrs by CCK8 assay; format: functional
Summary of the method: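 DU-145 screening at single concentration 2 μM for 72 h, proliferation by CCK-8 (cells 5 × 10^3/well in 10% FCS DMEM). Percent inhibition vs untreated, background-corrected; mean ± SD from three independent experiments.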

[2] = Antiproliferative activity against human Bel7404 cells after 72 hrs by CCK8 assay; format: functional, cell-based; conditions: BEL-7404, 72 h
Summary of the method: (§1)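 CCK-8 assay: DU-145, H460, Bxpc-3, BEL-7404 and nontumor WPMY-1 cells seeded at 5 × 10^3 cells/well in 10% FCS DMEM overnight, then exposed in triplicate to 0.041−10 μM for 72 h. CCK-8 added for final 30 min, absorbance 450 nm; inhibition relative to medium-only controls after background subtraction; IC50 as concentration giving 50% inhibition.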

[3] = Antiproliferative activity against human WPMY-1 cells after 72 hrs by CCK8 assay; format: functional, cell-based; conditions: WPMY-1, 72 h; summary of the method: as §1
DU-145 [4] = experiment: Antiproliferative activity against human DU145 cells after 72 hrs by CCK8 assay; format: functional, cell-based; conditions: DU-145, 72 h; summary of the method: as §1
[5] = Antiproliferative activity against human H460 cells after 72 hrs by CCK8 assay; format: functional, cell-based; conditions: NCI-H460, 72 h; summary of the method: as §1
[6] = Antiproliferative activity against human BxPC3 cells after 72 hrs by CCK8 assay; format: functional, cell-based; conditions: BXPC-3, 72 h; summary of the method: as §1

With `CCCCCCN1C(=O)[C@]23CCC(C)(C)C[C@H]2[C@]12C(=O)C=C1[C@@]4(C)C=C(C#N)C(=O)C(C)(C)[C@@H]4CC[C@@]1(C)[C@]2(C)CC3` the inhibition (DU-145 [1]) was “Active”.
For `CC1(C)CC[C@]2(C(=O)n3ccnc3)CC[C@]3(C)[C@H](C(=O)C=C4[C@@]5(C)C=C(C#N)C(=O)C(C)(C)[C@@H]5CC[C@]43C)[C@@H]2C1`, the pIC50 [2] was 6.00, the pIC50 [3] was 5.68 and the pIC50 (DU-145 [4]) was 6.16. For the same compound, the pIC50 [5] was 6.38 and the pIC50 [6] was 5.82.
With `CC1(C)CC[C@]2(C(=O)NC3CCCCC3)CC[C@]3(C)[C@H](C(=O)C=C4[C@@]5(C)C=C(C#N)C(=O)C(C)(C)[C@@H]5CC[C@]43C)[C@@H]2C1` the inhibition at 2 µM (DU-145 [1]; DU-145, 72 h) was 53%.
With `CC1(C)CC[C@]23CC[C@@]4(C)[C@]5(C)CC[C@H]6C(C)(C)C(=O)C(C#N)=C[C@]6(C)C5=CC(=O)[C@@]4([C@@H]2C1)N(CCc1ccccc1)C3=O` the inhibition (DU-145 [1]) was “Active”.
With `CCCN1C(=O)[C@]23CCC(C)(C)C[C@H]2[C@]12C(=O)C=C1[C@@]4(C)C=C(C#N)C(=O)C(C)(C)[C@@H]4CC[C@@]1(C)[C@]2(C)CC3` the inhibition (DU-145 [1]) was “Active”.
With `CC1(C)CC[C@]23CC[C@@]4(C)[C@]5(C)CC[C@H]6C(C)(C)C(=O)C(C#N)=C[C@]6(C)C5=CC(=O)[C@@]4([C@@H]2C1)N(C(C)(C)C)C3=O` the inhibition (DU-145 [1]) was “Active”, the pIC50 [2] was 5.94 and the pIC50 [3] was 5.02. It also gave a pIC50 (DU-145 [4]) of 6.02, a pIC50 [5] of 6.37 and a pIC50 [6] of 6.18.
With `CC1(C)CC[C@]23CC[C@@]4(C)[C@]5(C)CC[C@H]6C(C)(C)C(=O)C(C#N)=C[C@]6(C)C5=CC(=O)[C@@]4([C@@H]2C1)N(CCO)C3=O` the inhibition (DU-145 [1]) was “Active”.
With `CCCCN1C(=O)[C@]23CCC(C)(C)C[C@H]2[C@]12C(=O)C=C1[C@@]4(C)C=C(C#N)C(=O)C(C)(C)[C@@H]4CC[C@@]1(C)[C@]2(C)CC3` the inhibition (DU-145 [1]) was “Active”.
With `CN1C(=O)[C@]23CCC(C)(C)C[C@H]2[C@]12C(=O)C=C1[C@@]4(C)C=C(C#N)C(=O)C(C)(C)[C@@H]4CC[C@@]1(C)[C@]2(C)CC3` the inhibition (DU-145 [1]) was “Active”.
In the case of `CCN1C(=O)[C@]23CCC(C)(C)C[C@H]2[C@]12C(=O)C=C1[C@@]4(C)C=C(C#N)C(=O)C(C)(C)[C@@H]4CC[C@@]1(C)[C@]2(C)CC3`, the inhibition (DU-145 [1]) was “Active”.
